ChEMBL document CHEMBL5724801, “EUbOPEN Chemogenomics Library - Multiplex” (2024)
Values joined by “and” are separate entries in the source; they are usually repeats but may differ in a detail not shown here. Identical values can stand only once.

Columns and labels:
Format in all cases: toxicity, cell-based
[1] = system: U2OS; experiment: Multiplex assay against U2OS; conditions: human
In short: (§1)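 On a CQ1 microscope at 37°C and 5% CO2, live cells were imaged after compound addition. They had been stained at seeding with Hoechst33342, BioTracker Green Microtubule Cytoskeleton Dye, MitoTracker Red and Annexin V Alexa Fluor 680. CellPathfinder machine-learning gating assigned cells to Hoechst high-intensity objects or normal cells, normal cells to healthy, pyknosed or fragmented nuclei, and pyknosed cells to mitotic or apoptotic. Tubulin, mitochondrial-mass and membrane-permeability phenotypes are per cents of healthy-nucleus cells.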

[2] = system: Fibroblast; experiment: Multiplex assay against human fibroblast; in short: as §1
[3] = system: HEK-293T; experiment: Multiplex assay against HEK293T; conditions: human; in short: as §1
[4] = 12 h, 1 µM, compound concentration 1 uM
[5] = 12 h, 10 µM, compound concentration 10 uM
[6] = 24 h, 1 µM, compound concentration 1 uM
[7] = 24 h, 10 µM, compound concentration 10 uM
[8] = 48 h, 1 µM, compound concentration 1 uM
[9] = 48 h, 10 µM, compound concentration 10 uM

## Cc1sc2c(c1C)C(c1ccc(Cl)cc1)=N[C@@H](CC(=O)NCCCCCCCCNC(=O)COc1cccc3c1C(=O)N(C1CCC(=O)NC1=O)C3=O)c1nnc(C)n1-2 (stereo not given in full)
[1]; [4]
  Population Apoptotic (%): 93% and 87%
  Population Healthy Nuclei (%): 49% and 80%
  Population Hoechst High Intensity Objects (%): 11% and 0%
  Population Membrane Permeable-Phenotype (%): 9% and 5%
  Population Mitochondria Different-Phenotype (%): 4% and 1%
  Population Mitotic Cells (%): 6% and 12%
  Population Normal (%): 88% and 99%
  Population Pyknosed Nuclei (%): 6% and 5%
  Population Tubulin-Different-Phenotype (%): 5% and 3%
  Total Cell Count: 269 and 136
[1]; [5]
  Population Apoptotic (%): 86% and 100%
  Population Fragmented Nuclei (%): 31% and 19%
  Population Healthy Nuclei (%): 55% and 75%
  Population Hoechst High Intensity Objects (%): 5% and 0%
  Population Mitochondria Different-Phenotype (%): 4% and 12%
  Population Mitotic Cells (%): 13% and 0%
  Population Normal (%): 94% and 99%
  Population Pyknosed Nuclei (%): 13% and 4%
  Population Tubulin-Different-Phenotype (%): 0% and 12%
  Total Cell Count: 233 and 117
[1]; [6]
  Population Apoptotic (%): 100% and 92%
  Population Healthy Nuclei (%): 51% and 80%
  Population Hoechst High Intensity Objects (%): 11% and 2%
  Population Membrane Permeable-Phenotype (%): 8% and 5%
  Population Mitochondria Different-Phenotype (%): 3% and 2%
  Population Mitotic Cells (%): 0% and 7%
  Population Normal (%): 88% and 97%
  Population Pyknosed Nuclei (%): 6% and 7%
  Population Tubulin-Different-Phenotype (%): 5% and 4%
  Total Cell Count: 297 and 174
[1]; [7]
  Population Apoptotic (%): 100%
  Population Fragmented Nuclei (%): 34% and 27%
  Population Healthy Nuclei (%): 53% and 65%
  Population Hoechst High Intensity Objects (%): 8% and 0%
  Population Mitochondria Different-Phenotype (%): 5% and 9%
  Population Mitotic Cells (%): 0%
  Population Normal (%): 91% and 99%
  Population Pyknosed Nuclei (%): 12% and 7%
  Total Cell Count: 245 and 130
[1]; [8]
  Population Apoptotic (%): 91% and 90%
  Population Fragmented Nuclei (%): 35% and 12%
  Population Healthy Nuclei (%): 53% and 79%
  Population Hoechst High Intensity Objects (%): 10% and 1%
  Population Membrane Permeable-Phenotype (%): 6% and 4%
  Population Mitochondria Different-Phenotype (%): 1%
  Population Mitotic Cells (%): 8% and 9%
  Population Normal (%): 89% and 98%
  Population Pyknosed Nuclei (%): 10% and 7%
  Population Tubulin-Different-Phenotype (%): 2% and 1%
  Total Cell Count: 353 and 270
[1]; [9]
  Population Apoptotic (%): 100%
  Population Fragmented Nuclei (%): 36% and 25%
  Population Healthy Nuclei (%): 51% and 70%
  Population Hoechst High Intensity Objects (%): 7% and 2%
  Population Membrane Permeable-Phenotype (%): 9% and 10%
  Population Mitochondria Different-Phenotype (%): 4%
  Population Mitotic Cells (%): 0%
  Population Normal (%): 92% and 97%
  Population Pyknosed Nuclei (%): 12% and 4%
  Population Tubulin-Different-Phenotype (%): 4% and 7%
  Total Cell Count: 289 and 179
[2]; [4]
  Population Apoptotic (%): 57% and 42%
  Population Healthy Nuclei (%): 72% and 34%
  Population Hoechst High Intensity Objects (%): 3% and 6%
  Population Mitotic Cells (%): 42% and 57%
  Population Normal (%): 96% and 93%
  Population Pyknosed Nuclei (%): 16% and 31%
  Population Tubulin-Different-Phenotype (%): 25% and 66%
  Total Cell Count: 118 and 94
[2]; [5]
  Population Apoptotic (%): 54% and 44%
  Population Fragmented Nuclei (%): 13% and 27%
  Population Healthy Nuclei (%): 56% and 27%
  Population Hoechst High Intensity Objects (%): 11% and 17%
  Population Membrane Permeable-Phenotype (%): 1% and 7%
  Population Mitochondria Different-Phenotype (%): 19% and 26%
  Population Mitotic Cells (%): 45% and 55%
  Population Normal (%): 88% and 82%
  Population Pyknosed Nuclei (%): 30% and 45%
  Population Tubulin-Different-Phenotype (%): 50% and 69%
  Total Cell Count: 171 and 115
[2]; [6]
  Population Apoptotic (%): 56% and 65%
  Population Fragmented Nuclei (%): 20% and 41%
  Population Healthy Nuclei (%): 53% and 32%
  Population Hoechst High Intensity Objects (%): 10% and 3%
  Population Mitotic Cells (%): 44% and 35%
  Population Normal (%): 89% and 96%
  Population Pyknosed Nuclei (%): 26% and 25%
  Population Tubulin-Different-Phenotype (%): 25% and 72%
  Total Cell Count: 107 and 80
[2]; [7]
  Population Apoptotic (%): 67% and 44%
  Population Fragmented Nuclei (%): 20% and 25%
  Population Healthy Nuclei (%): 38% and 32%
  Population Hoechst High Intensity Objects (%): 13% and 12%
  Population Mitochondria Different-Phenotype (%): 9% and 20%
  Population Mitotic Cells (%): 32% and 55%
  Population Normal (%): 86% and 87%
  Population Pyknosed Nuclei (%): 41% and 42%
  Population Tubulin-Different-Phenotype (%): 47% and 68%
  Total Cell Count: 154 and 103
[2]; [8]
  Population Apoptotic (%): 88% and 93%
  Population Fragmented Nuclei (%): 41% and 42%
  Population Healthy Nuclei (%): 24% and 37%
  Population Mitochondria Different-Phenotype (%): 0% and 20%
  Population Mitotic Cells (%): 12% and 6%
  Population Normal (%): 72% and 91%
  Population Pyknosed Nuclei (%): 33% and 20%
  Population Tubulin-Different-Phenotype (%): 33% and 82%
  Total Cell Count: 102 and 85
[2]; [9]
  Population Apoptotic (%): 86% and 57%
  Population Fragmented Nuclei (%): 40% and 38%
  Population Healthy Nuclei (%): 20% and 38%
  Population Hoechst High Intensity Objects (%): 38% and 15%
  Population Membrane Permeable-Phenotype (%): 5% and 14%
  Population Mitochondria Different-Phenotype (%): 10% and 14%
  Population Normal (%): 61% and 84%
  Population Pyknosed Nuclei (%): 38% and 23%
  Population Tubulin-Different-Phenotype (%): 55% and 80%
  Total Cell Count: 156 and 108
[3]; [4]
  Population Apoptotic (%): 66% and 62%
  Population Fragmented Nuclei (%): 5% and 6%
  Population Healthy Nuclei (%): 55% and 69%
  Population Membrane Permeable-Phenotype (%): 0%
  Population Mitochondria Different-Phenotype (%): 73% and 91%
  Population Mitotic Cells (%): 33% and 37%
  Population Normal (%): 90% and 69%
  Population Pyknosed Nuclei (%): 39% and 24%
  Population Tubulin-Different-Phenotype (%): 49% and 59%
  Total Cell Count: 175 and 205
[3]; [5]
  Population Apoptotic (%): 60% and 53%
  Population Fragmented Nuclei (%): 9% and 8%
  Population Healthy Nuclei (%): 67% and 66%
  Population Hoechst High Intensity Objects (%): 14% and 37%
  Population Membrane Permeable-Phenotype (%): 0%
  Population Mitochondria Different-Phenotype (%): 75% and 87%
  Population Mitotic Cells (%): 39% and 46%
  Population Normal (%): 85% and 62%
  Population Pyknosed Nuclei (%): 23% and 24%
  Population Tubulin-Different-Phenotype (%): 23% and 39%
  Total Cell Count: 363 and 315
[3]; [6]
  Population Apoptotic (%): 51% and 67%
  Population Fragmented Nuclei (%): 7% and 6%
  Population Healthy Nuclei (%): 61% and 70%
  Population Membrane Permeable-Phenotype (%): 0%
  Population Mitochondria Different-Phenotype (%): 58% and 83%
  Population Mitotic Cells (%): 48% and 32%
  Population Normal (%): 93% and 69%
  Population Pyknosed Nuclei (%): 31% and 23%
  Population Tubulin-Different-Phenotype (%): 22% and 31%
  Total Cell Count: 261 and 231
[3]; [7]
  Population Apoptotic (%): 52% and 57%
  Population Fragmented Nuclei (%): 11% and 9%
  Population Healthy Nuclei (%): 64% and 60%
  Population Membrane Permeable-Phenotype (%): 0%
  Population Mitochondria Different-Phenotype (%): 64% and 86%
  Population Mitotic Cells (%): 47% and 42%
  Population Normal (%): 87% and 60%
  Population Pyknosed Nuclei (%): 24% and 30%
  Population Tubulin-Different-Phenotype (%): 19%
  Total Cell Count: 397 and 346
[3]; [8]
  Population Apoptotic (%): 55% and 67%
  Population Fragmented Nuclei (%): 7% and 9%
  Population Healthy Nuclei (%): 58% and 65%
  Population Membrane Permeable-Phenotype (%): 0%
  Population Mitochondria Different-Phenotype (%): 56% and 78%
  Population Mitotic Cells (%): 44% and 32%
  Population Normal (%): 97% and 84%
  Population Pyknosed Nuclei (%): 33% and 25%
  Population Tubulin-Different-Phenotype (%): 30% and 42%
  Total Cell Count: 284 and 289
[3]; [9]
  Population Apoptotic (%): 48% and 65%
  Population Fragmented Nuclei (%): 9% and 15%
  Population Healthy Nuclei (%): 55% and 52%
  Population Hoechst High Intensity Objects (%): 14% and 31%
  Population Membrane Permeable-Phenotype (%): 0%
  Population Mitochondria Different-Phenotype (%): 51% and 76%
  Population Mitotic Cells (%): 51% and 34%
  Population Normal (%): 85% and 69%
  Population Pyknosed Nuclei (%): 35% and 31%
  Population Tubulin-Different-Phenotype (%): 17% and 31%
  Total Cell Count: 403 and 300
